Experimental data as given in ChEMBL document CHEMBL1821591, “Cytotoxic bipyridines from the marine-derived actinomycete Actinoalloteichus cyanogriseus WH1-2216-6” (J Nat Prod, 2011).
Converted amounts (≈) assume the structure as drawn.

Experiments:
K562 = experiment: Cytotoxicity against human K562 cells after 72 hrs by MTT assay; format: functional, cell-based; settings: K562, 72 h
How it was run: (§1)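 MTT read-out on HL-60, K562 and KB; activity expressed as IC50 in μM.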

A549 = experiment: Cytotoxicity against human A549 cells after 24 hrs by SRB assay; format: functional, cell-based; settings: A549, 24 h
Pseudomonas aeruginosa = experiment: Antimicrobial activity against Pseudomonas aeruginosa after 24 hrs by agar dilution method; format: functional
HL-60 = experiment: Cytotoxicity against human HL60 cells after 72 hrs by MTT assay; format: functional, cell-based; settings: HL-60, 72 h; how it was run: as §1
Candida albicans = experiment: Antimicrobial activity against Candida albicans after 24 hrs by agar dilution method; format: functional
Escherichia coli = experiment: Antimicrobial activity against Escherichia coli after 24 hrs by agar dilution method; format: functional
KB = experiment: Cytotoxicity against human KB cells after 72 hrs by MTT assay; format: functional, cell-based; how it was run: as §1
Klebsiella aerogenes = experiment: Antimicrobial activity against Aerobacter aerogenes after 24 hrs by agar dilution method; format: functional

| MIC (Pseudomonas aeruginosa) | MIC (Candida albicans) | SMILES | IC50 (K562) | IC50 (A549) | IC50 (HL-60) | MIC (Escherichia coli) | IC50 (KB) | MIC (Klebsiella aerogenes) |
| --- | --- | --- | --- | --- | --- | --- | --- | --- |
| 21.8 µM (≈ 5 µg/mL) | 21.8 µM (≈ 5 µg/mL) | COc1cc(/C=N/O)nc(-c2ccccn2)c1 [CAERULOMYCIN A] | > 50000 nM | 260 nM | 710 nM | 10.9 µM (≈ 2.5 µg/mL) | > 50000 nM | – |
| 3.8 µM | 1.2 µM | O=C(O)c1cn(C2CC2)c2cc(N3CCNCC3)c(F)cc2c1=O [CIPROFLOXACIN LACTATE] | – | – | – | – | – | 0.94 µM |

| SMILES | MIC (Pseudomonas aeruginosa) | MIC (Candida albicans) | IC50 (K562) | IC50 (A549) | IC50 (HL-60) | MIC (Escherichia coli) | IC50 (KB) | MIC (Klebsiella aerogenes) |
| --- | --- | --- | --- | --- | --- | --- | --- | --- |
| CC(=O)N1CCN(c2ccc(OCC3COC(Cn4ccnc4)(c4ccc(Cl)cc4Cl)O3)cc2)CC1 (centres undefined) [KETOCONAZOLE] | 3.8 µM (≈ 2.02 µg/mL) | 1.2 µM (≈ 0.638 µg/mL) | – | – | – | 1.9 µM (≈ 1.01 µg/mL) | – | 0.94 µM (≈ 0.5 µg/mL) |
